# System: not listed separately
# Experiment: (§1) Inhibition of Saccharomyces cerevisiae TEL::URA3 SIR2-mediated URA3 reporter gene silencing after 24 to 48 hrs in presence of 5-FOA
# Method in brief: (§2)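 Yeast cell-based reporter silencing assay with URA3 integrated in the telomeric region. Sir2-mediated silencing of URA3 permits growth in 5-fluoroorotic acid, so Sir2 inhibition is read as loss of growth on 5-FOA. Compounds were tested as unseparated stereoisomer mixtures over a dose range, and IC50 was taken from the dose-response.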
row,IC50 [µM],SMILES
1,78,CCC1C2=C(CC(C)(C)CC2=O)Oc2c(I)c(-c3ccccc3)oc(=O)c21 (configuration not stated)

# System: Saccharomyces cerevisiae
# Experiment: as §1
# Method in brief: as §2
row,inhibition,SMILES
1,Dose-dependent effect,CCC1C2=C(CC(C)(C)CC2=O)Oc2c(I)c(-c3ccccc3)oc(=O)c21 (configuration not stated)

# System: Saccharomyces cerevisiae
# Experiment: Inhibition of Saccharomyces cerevisiae TEL::URA3 SIR2-mediated URA3 reporter gene silencing at 50 uM after 24 to 48 hrs in presence of 5-FOA relative to control
# Method in brief: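 Yeast strain with telomere-integrated URA3 reporter. Sir2 silencing of URA3 allows growth in 5-fluoroorotic acid, and inhibition of the yeast SIRT1 homologue Sir2 is scored by reduced growth in 5-FOA. Stereoisomer mixtures were tested unseparated at a single fixed concentration of 50.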
row,SMILES,inhibition [%]
1,COc1ccc(C2C3=C(CC(C)(C)CC3=O)Oc3c(I)c(-c4ccccc4)oc(=O)c32)cc1 (configuration not stated),32.4
2,CCOC(=O)C1=C(C)Oc2c(-c3ccc(O)cc3)c(-c3ccccc3)oc(=O)c2C1c1cccc(F)c1 (configuration not stated),1.51
3,CC1(C)CC(=O)C2=C(C1)Oc1c(-c3ccccc3)c(-c3ccccc3)oc(=O)c1C2c1cccc(O)c1 (configuration not stated),3.3
4,CCC1C2=C(CC(C)(C)CC2=O)Oc2c(I)c(-c3ccccc3)oc(=O)c21 (configuration not stated),43.9
5,CCCCC#Cc1c(-c2ccccc2)oc(=O)c2c1OC1=C(C(=O)CC(C)(C)C1)C2c1cccc(O)c1 (configuration not stated),1.01
6,CCOC(=O)C1=C(C)Oc2c(I)c(-c3ccccc3)oc(=O)c2C1c1cccc(F)c1 (configuration not stated),0.5
7,CC1(C)CC(=O)C2=C(C1)Oc1c(I)c(C3(O)CCCCC3)oc(=O)c1C2c1ccc(F)cc1 (configuration not stated),25.3

# Continued, values first:
row,inhibition [%],SMILES
1,49.5,CC1(C)CC(=O)C2=C(C1)Oc1c(I)c(-c3ccccc3)oc(=O)c1C2c1ccc(F)cc1 (configuration not stated)
2,43.2,CC1(C)CC(=O)C2=C(C1)Oc1c(I)c(-c3ccccc3)oc(=O)c1C2c1cccs1 (configuration not stated)
3,15.3,CC1(C)CC(=O)C2=C(C1)Oc1c(I)c(-c3ccccc3)oc(=O)c1C2c1ccco1 (configuration not stated)
